PP5 inh: inhibitors of human protein phosphatase 5 (PP5); purified PP5c, OMFP substrate fluorescence; inhibition, % at 6.7 µM; 0.18% of 320,000 active;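 active = inhibition above the campaign's mean inhibition across all tested compounds plus 3 SD, cut at about 9.5% in these data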;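 also: 0% = DMSO only and 100% = 100 µM cantharidin control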
PP1 inh: PP1-alpha (human) inhibition in PP5 counter-screen. AID 2235. P62136. 0.9% of 320,000 active. inhibition, % at 6.7 µM. purified PP1alpha, OMFP fluorescence;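 active = inhibition above the mean inhibition of all tested compounds plus 3 SD, computed separately for each screening campaign, cut at about 15% in these data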
Target sequence (P62136 whole entry, looked up): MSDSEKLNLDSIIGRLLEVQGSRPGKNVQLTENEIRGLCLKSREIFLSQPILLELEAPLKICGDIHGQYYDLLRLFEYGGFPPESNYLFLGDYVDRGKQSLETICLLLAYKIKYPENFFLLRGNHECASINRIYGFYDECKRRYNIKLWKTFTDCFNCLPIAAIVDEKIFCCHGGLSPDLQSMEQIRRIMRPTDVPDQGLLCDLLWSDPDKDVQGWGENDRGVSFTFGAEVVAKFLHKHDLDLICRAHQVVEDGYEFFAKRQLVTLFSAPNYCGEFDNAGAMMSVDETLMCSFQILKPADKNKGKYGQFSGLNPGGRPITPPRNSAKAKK
proCasp7 act: counter-screen for procaspase-3 activators: activators of human procaspase-7; AID 463210; P55210; 0.093% of 330,000 active; recombinant procaspase-7, Ac-DEVD-pNA absorbance 405 nm; D23A/D198A/D206A triple mutant, cannot self-cleave; scale: DMSO 0, 5 µM enzyme 100; activation, % at 8.5 µM;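 active = percent activation above the screen-wide mean plus 3 SD, cut at about 25% in these data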
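buffer or medium = Zinc-free HEPES/NaCl buffer, pH 7.4 | material = Procaspase-7 triple mutant (PC-7 D3A) | input = 2 µM procaspase-7 mutant as dispensed | signal = Epi-absorbance of released pNA at 405 nm, two timepoints | timing = 1 h preincubation, 2 h reaction | replicates = singlicate compound testing | evaluation = % activation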
proCasp3 act: activates human procaspase-3; 0.11% of 330,000 active; recombinant procaspase-3 D3A, Ac-DEVD-pNA absorbance 405 nm; activation, % at 8.5 µM;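 active = activation above the mean of all tested compounds plus 3 SD, cut at about 21% in these data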;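 also: 0% = DMSO alone and 100% = DMSO wells spiked with extra 5 µM PC-3 D3A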
Target sequence (P42574 whole entry D9A/D28A/D175A): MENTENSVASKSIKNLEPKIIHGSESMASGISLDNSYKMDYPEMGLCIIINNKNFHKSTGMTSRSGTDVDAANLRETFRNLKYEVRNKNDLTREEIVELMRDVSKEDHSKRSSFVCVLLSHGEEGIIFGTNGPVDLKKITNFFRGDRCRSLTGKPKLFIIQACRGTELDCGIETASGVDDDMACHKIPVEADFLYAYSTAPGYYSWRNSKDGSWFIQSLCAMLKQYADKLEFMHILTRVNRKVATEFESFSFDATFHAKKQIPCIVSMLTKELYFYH
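Test system: Procaspase-3 D3A mutant, all three cleavage aspartates alanine | Dosing: Single dose, 8.5 µM nominal compound, 0.8% DMSO | Schedule: 1 h preincubation, 2 h reaction | Technique: 405 nm absorbance of p-nitroaniline, reads at 0 and 120 min | Repeats: One well per compound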
* = called active by the depositor; nt = not tested or not shown. A selection: hits, their analogues and other compounds. The true share with any hit is near 1.2%.

SMILES | PP5 inh | PP1 inh | proCasp7 act | proCasp3 act
O=C(COc1ccc(/C=N/NC(=O)c2ccncc2)cc1)Nc1ccc([N+](=O)[O-])cc1 | 1.0 | -3.1 | 5.8 | -2.0
O=C(O)c1cc(O)c2c(c1)[C@@H]([C@H]1c3cc(C(=O)O)cc(O)c3C(=O)c3c(O[C@@H]4O[C@H](CO)[C@@H](O)[C@H](O)[C@H]4O)cccc31)c1cccc(OC3O[C@H](CO)[C@@H](O)[C@H](O)[C@H]3O)c1C2=O (stereo partly specified) | 9.8* | 86.7* | -21.4 | -0.8
O=C(O)CP(=O)(O)O | 9.2 | -7.7 | -4.5 | -4.3
Cc1cccc(N2CCN(C(=O)/C=C/c3cccs3)CC2)c1C | 0.7 | 6.9 | 9.5 | 0.5
FC(F)Oc1ccc(NC(=S)NC2CCCCCCC2)cc1 | 4.5 | 0.7 | 15.8 | -0.6
CCn1c(SCC(=O)Nc2oc(-c3ccccc3)c(-c3ccccc3)c2C#N)nnc1-c1ccncc1 | 1.7 | 2.4 | -3.2 | -4.9
Cc1ccc(C(C(=O)NC2CCCCC2)N2CCCC2)cc1 (stereo unspecified) | -0.5 | 16.5* | 11.9 | 2.0
C(=C\c1ccccc1)/C=N/Nc1nc2ccccc2[nH]1 | 3.5 | 15.9* | -0.6 | 6.1
Cc1cc(C)c(S(=O)(=O)N2CCN(C(=O)C3COc4ccccc4O3)CC2)c(C)c1 (stereo unspecified) | 2.8 | 3.2 | 14.2 | 11.9
O=C(O)c1cccc2c(-c3ccccc3)c(-c3ccccc3)[nH]c12 | 2.0 | 15.4* | 4.5 | -6.4
c1ccc(-c2n[nH]c(-c3ccccn3)n2)cc1 | 3.3 | -4.7 | 9.8 | -6.3
Cc1cc(C2=NNC(=Nc3ccccc3)SC2)c(C)n1C | -0.2 | 16.3* | -0.1 | -5.9
Cc1c(OCC(=O)N[C@@H](Cc2ccccc2)C(=O)O)ccc2c1oc(=O)c1ccccc12 | 2.6 | 15.2* | 0.5 | 3.9
C=CCn1c(O)c(N=NC(=S)Nc2ccc(OC)cc2)c2ccccc21 | 7.0 | 8.9 | -2.7 | 9.6
COc1ccc(CN2C(=NC(=O)C3CCCO3)SC3CS(=O)(=O)CC32)cc1 (stereo unspecified) | -1.0 | 7.6 | 0.1 | 0.7
O=C(O)c1cc(O)c2c(c1)[C@H]([C@H]1c3cc(C(=O)O)cc(O)c3C(=O)c3c(O[C@@H]4O[C@H](CO)[C@@H](O)[C@H](O)[C@H]4O)cccc31)c1cccc(OC3O[C@H](CO)[C@@H](O)[C@H](O)[C@H]3O)c1C2=O (stereo partly specified) | 9.1 | 86.3* | -2.1 | -9.4
COc1cccc(/C=N/NC(=O)C(=O)N2CCCC2)c1O | 2.3 | -1.9 | 0.4 | -9.9
CC(=O)Oc1ccc(C(=O)Nc2cccc(C(=O)c3cccc(NC(=O)c4ccc(OC(C)=O)cc4)c3)c2)cc1 | 0.5 | 15.4* | 5.5 | -1.6
Cc1ccc(-n2c(C)cc(C3=NNC(=NC4CC4)SC3)c2C)cc1C | 3.7 | 15.6* | -11.1 | -4.9
COC(=O)c1cc(-c2ccc(F)cc2)n(-c2ccccc2)n1 | 2.5 | 3.2 | 4.9 | -3.4
CN1C(=O)C(C)(C)c2cc(S(=O)(=O)NCC3CCC(C(=O)NCc4ccccc4)CC3)ccc21 (stereo unspecified) | 2.6 | -1.4 | -2.5 | 4.8
Cc1cc(Nc2ccc(Cl)cc2)nc(NCc2ccccc2)n1 | 7.8 | 17.1* | 2.8 | -4.4
CCOC(=O)C1=C(CSc2nc3ccccc3s2)NC(=O)NC1c1ccc(OC)cc1 (stereo unspecified) | 3.6 | 10.6 | 7.3 | -7.6
O=C(O)c1cc2nc(-c3ccccc3)cc(-c3ccccc3)n2n1 | -0.6 | 2.5 | 1.1 | -3.0
N#C/C(=C(O)\C=C\c1ccccc1)c1nc2ccccc2[nH]1 | 3.3 | 15.9* | 1.4 | 3.5
SMILES | PP5 inh | PP1 inh | proCasp7 act | proCasp3 act
Cc1ccc(S(=O)(=O)c2c(N)n(CCCN(C)C)c3nc4ccccc4nc23)cc1 | -0.2 | -1.2 | 4.6 | 1.1
O=C(NN1C(=O)/C(=C\c2ccc(O)c([N+](=O)[O-])c2)SC1=S)c1ccccc1Cl | 0.6 | 15.7* | -16.9 | -13.1
CC(NC(=O)CN1C(=O)NC2(CCCC2)C1=O)c1ccc(Cl)cc1Cl (stereo unspecified) | nt | nt | 3.6 | 5.6
C#CCOCCOCCOCCNc1nc(N2CCN(C(=O)C([C@@H](C)CC)n3cc(C(N)COC(=O)C(F)(F)F)nn3)CC2)nc(N2CCN(C(=O)[C@H](CCCCN)n3cc(C(N)[C@H](C)CC)nn3)CC2)n1 (stereo partly specified) | 2.2 | 17.3* | -1.9 | 1.7
COc1cc(C2Nc3cccc4cccc(c34)N2)cc(OC)c1O | -0.6 | 36.4* | -3.0 | -6.4
O=c1c2ccccc2nc(N/N=C/c2c(O)ccc3ccccc23)n1O | 3.6 | 17.5* | 5.3 | 3.5
CCc1ccc2[nH]c(=O)c(C3C(C#N)=C(N)Oc4c3ccc3cccnc43)cc2c1 (stereo unspecified) | 1.5 | 23.4* | -1.7 | 13.4
O=C(COC(=O)COc1ccccc1Cc1ccccc1)Nc1cccnc1Cl | 1.9 | 0.1 | 4.4 | 1.6
CCN=C1S/C(=C\c2cn(CC(=O)NCc3ccco3)c3ccccc23)C(=O)N1CC | 1.6 | 15.3* | -2.6 | 1.7
O=C(O)c1cc(-c2ccccc2Cl)n(-c2ccccc2)n1 | -0.8 | 3.4 | 1.5 | 2.5
O=C(Nc1ccc2nc(-c3ccco3)c(-c3ccco3)nc2c1)N1CCCCCC1 | 4.0 | 36.6* | -13.8 | -7.6
COC(=O)CCC(=O)OC1(C)C(=O)C2=CN(CC3CC3)C(c3ccc(OC)cc3)=CC2=C(Br)C1=O (stereo unspecified) | 7.1 | 17.2* | -43.3 | -13.4
COc1cccc(/C=N/NC(=O)c2cc3c(OC)ccc(OC)c3[nH]2)c1O | 1.8 | 15.5* | -17.1 | -10.4
Nc1cc(OC(=O)c2cccs2)nn1S(=O)(=O)c1ccccc1 | 2.3 | 15.5* | -25.7 | -21.4
Cc1ccccc1C(=O)Nc1nnc(CC(=O)N/N=C/c2cn(Cc3ccccc3)c3ccccc23)s1 | -0.3 | 15.5* | -7.5 | 3.3
O=C(O)c1ccc(NC(=O)C2C3CCC(C3)C2C(=O)O)cc1 (stereo unspecified) | 2.1 | -2.9 | 2.6 | -0.7
Cc1cc(C2=NNC(=NCCc3ccccc3)SC2)c(C)n1-c1c(C)n(C)n(-c2ccccc2)c1=O | 0.4 | 18.8* | -2.5 | -15.4
COc1ccccc1CN(C(=O)CCl)C(C(=O)NC1CCCCC1)c1ccncc1 (stereo unspecified) | 3.8 | 17.0* | 7.7 | -11.1
C#CCOCCOCCOCCNc1nc(N2CCN(C(=O)C(Cc3ccc(O)cc3)n3cc(C(N)CC(C)C)nn3)CC2)nc(N2CCN(C(=O)C(Cc3cc4ccccc4[nH]3)n3cc(C(N)Cc4ccc(O)cc4)nn3)CC2)n1 (stereo unspecified) | 1.7 | 16.9* | -12.2 | 2.2
COCCCN=C1NN=C(c2cc(C)n(Cc3ccccc3Cl)c2C)CS1 | 1.9 | 15.4* | -2.4 | -5.4
CCCCCCCCCCOC(=O)c1csc2nnsc12 | 4.4 | 5.9 | 10.5 | 5.5

High-throughput results deposited in PubChem by The Scripps Research Institute Molecular Screening Center.
